Measurements reported in ChEMBL document CHEMBL2434820, “Design, synthesis, and biological evaluation of novel 2-ethyl-5-phenylthiazole-4-carboxamide derivatives as protein tyrosine phosphatase 1B inhibitors with improved cellular efficacy” (Eur J Med Chem, 2013).

Tests used:
[1] = target: T1, Tyrosine-protein phosphatase non-receptor type 11 (Homo sapiens, UniProt Q06124); assay: Inhibition of SHP-2 (unknown origin)
T1 sequence (Q06124 whole entry): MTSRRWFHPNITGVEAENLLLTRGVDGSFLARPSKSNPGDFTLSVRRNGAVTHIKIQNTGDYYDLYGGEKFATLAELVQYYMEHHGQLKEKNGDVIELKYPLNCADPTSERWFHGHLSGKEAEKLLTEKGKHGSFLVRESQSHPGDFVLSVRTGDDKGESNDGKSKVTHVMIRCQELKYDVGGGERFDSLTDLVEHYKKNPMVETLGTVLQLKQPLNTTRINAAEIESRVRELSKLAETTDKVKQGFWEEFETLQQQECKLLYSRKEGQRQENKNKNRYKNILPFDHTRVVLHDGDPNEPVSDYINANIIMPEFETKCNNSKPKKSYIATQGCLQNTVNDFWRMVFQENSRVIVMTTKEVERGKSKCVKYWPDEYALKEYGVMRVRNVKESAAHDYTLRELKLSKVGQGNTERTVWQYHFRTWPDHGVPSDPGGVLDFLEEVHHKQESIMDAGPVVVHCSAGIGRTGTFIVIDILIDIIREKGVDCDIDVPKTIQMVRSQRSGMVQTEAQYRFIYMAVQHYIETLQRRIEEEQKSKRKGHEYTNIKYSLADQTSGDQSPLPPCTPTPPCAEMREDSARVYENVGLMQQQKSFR

Homo sapiens = species on record: Homo sapiens; assay: Selectivity ratio of IC50 for TCPTP (unknown origin) to IC50 for GST-tagged PTP1B (unknown origin)
[2] = target: T2, Tyrosine-protein phosphatase non-receptor type 1 (Homo sapiens, UniProt P18031); assay: Inhibition of GST-tagged PTP1B (unknown origin) using pNPP as substrate measured for 2 mins by colorimetric analysis
T2 sequence (P18031 whole entry): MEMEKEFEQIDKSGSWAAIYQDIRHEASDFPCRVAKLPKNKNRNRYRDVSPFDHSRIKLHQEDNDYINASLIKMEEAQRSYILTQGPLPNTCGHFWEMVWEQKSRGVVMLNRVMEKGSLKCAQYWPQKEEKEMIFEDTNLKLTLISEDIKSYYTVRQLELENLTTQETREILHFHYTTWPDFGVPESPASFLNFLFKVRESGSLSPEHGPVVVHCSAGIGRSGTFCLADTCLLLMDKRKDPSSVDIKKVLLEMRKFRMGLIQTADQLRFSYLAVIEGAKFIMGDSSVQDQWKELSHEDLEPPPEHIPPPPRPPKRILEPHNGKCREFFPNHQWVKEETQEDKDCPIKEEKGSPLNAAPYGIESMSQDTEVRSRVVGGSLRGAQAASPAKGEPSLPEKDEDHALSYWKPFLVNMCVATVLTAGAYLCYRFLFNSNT

[3] = target: Receptor-type tyrosine-protein phosphatase F (Homo sapiens, UniProt P10586); assay: Inhibition of LAR (unknown origin)
[4] = target: T3, Tyrosine-protein phosphatase non-receptor type 1 (Rattus norvegicus) (UniProt P20417); assay: Inhibition of PTP1B in rat L6 cells assessed as insulin-induced Akt phosphorylation preincubated for 2 hrs followed by insulin challenge for 10 mins by Western blotting analysis; format: cell-based
T3 sequence (whole entry): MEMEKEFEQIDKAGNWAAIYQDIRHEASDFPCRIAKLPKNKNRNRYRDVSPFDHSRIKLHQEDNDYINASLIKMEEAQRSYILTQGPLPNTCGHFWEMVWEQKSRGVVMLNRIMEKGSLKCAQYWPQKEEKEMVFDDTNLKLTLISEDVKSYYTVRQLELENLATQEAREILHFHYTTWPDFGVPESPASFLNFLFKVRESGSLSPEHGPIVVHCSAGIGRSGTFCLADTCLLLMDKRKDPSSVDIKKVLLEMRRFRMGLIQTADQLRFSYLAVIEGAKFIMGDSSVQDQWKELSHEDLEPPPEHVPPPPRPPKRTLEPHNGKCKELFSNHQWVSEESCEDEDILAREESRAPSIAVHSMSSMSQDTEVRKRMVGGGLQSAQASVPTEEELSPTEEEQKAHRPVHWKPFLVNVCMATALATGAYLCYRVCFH
Procedure, shortened: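 Rat L6 myoblasts were differentiated in DMEM with 2% FBS and used as myotubes 5–7 days later. They were serum-starved 2 h, treated with compound 2 h (0.2% DMSO vehicle), then given 10 nM insulin for 10 min. Lysates were run on 8% SDS-PAGE and immunoblotted for phospho-Akt (Ser473), with β-actin as loading control.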

[5] = target: Tyrosine-protein phosphatase non-receptor type 6 (Homo sapiens, UniProt P29350); assay: Inhibition of SHP-1 (unknown origin)
[6] = target: T3, Tyrosine-protein phosphatase non-receptor type 1 (Rattus norvegicus); assay: Inhibition of PTP1B in rat L6 cells assessed as insulin-stimulated 2-deoxy-[3H]-deoxy-glucose uptake preincubated for 2 hrs followed by insulin challenge for 30 mins; format: cell-based
Procedure, shortened: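 Differentiated L6 myotubes were serum-starved 2 h, treated with compound, then stimulated with 10 nM insulin for 30 min. Cells were washed in HEPES-buffered saline, pH 7.4, and incubated 15 min with 2-deoxy-[3H]-glucose. After ice-cold PBS washes they were lysed in 0.1% Triton X-100 and radioactivity was counted. Data are averages of at least three independent replicates.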

Sequence of Receptor-type tyrosine-protein phosphatase F (P10586 whole entry): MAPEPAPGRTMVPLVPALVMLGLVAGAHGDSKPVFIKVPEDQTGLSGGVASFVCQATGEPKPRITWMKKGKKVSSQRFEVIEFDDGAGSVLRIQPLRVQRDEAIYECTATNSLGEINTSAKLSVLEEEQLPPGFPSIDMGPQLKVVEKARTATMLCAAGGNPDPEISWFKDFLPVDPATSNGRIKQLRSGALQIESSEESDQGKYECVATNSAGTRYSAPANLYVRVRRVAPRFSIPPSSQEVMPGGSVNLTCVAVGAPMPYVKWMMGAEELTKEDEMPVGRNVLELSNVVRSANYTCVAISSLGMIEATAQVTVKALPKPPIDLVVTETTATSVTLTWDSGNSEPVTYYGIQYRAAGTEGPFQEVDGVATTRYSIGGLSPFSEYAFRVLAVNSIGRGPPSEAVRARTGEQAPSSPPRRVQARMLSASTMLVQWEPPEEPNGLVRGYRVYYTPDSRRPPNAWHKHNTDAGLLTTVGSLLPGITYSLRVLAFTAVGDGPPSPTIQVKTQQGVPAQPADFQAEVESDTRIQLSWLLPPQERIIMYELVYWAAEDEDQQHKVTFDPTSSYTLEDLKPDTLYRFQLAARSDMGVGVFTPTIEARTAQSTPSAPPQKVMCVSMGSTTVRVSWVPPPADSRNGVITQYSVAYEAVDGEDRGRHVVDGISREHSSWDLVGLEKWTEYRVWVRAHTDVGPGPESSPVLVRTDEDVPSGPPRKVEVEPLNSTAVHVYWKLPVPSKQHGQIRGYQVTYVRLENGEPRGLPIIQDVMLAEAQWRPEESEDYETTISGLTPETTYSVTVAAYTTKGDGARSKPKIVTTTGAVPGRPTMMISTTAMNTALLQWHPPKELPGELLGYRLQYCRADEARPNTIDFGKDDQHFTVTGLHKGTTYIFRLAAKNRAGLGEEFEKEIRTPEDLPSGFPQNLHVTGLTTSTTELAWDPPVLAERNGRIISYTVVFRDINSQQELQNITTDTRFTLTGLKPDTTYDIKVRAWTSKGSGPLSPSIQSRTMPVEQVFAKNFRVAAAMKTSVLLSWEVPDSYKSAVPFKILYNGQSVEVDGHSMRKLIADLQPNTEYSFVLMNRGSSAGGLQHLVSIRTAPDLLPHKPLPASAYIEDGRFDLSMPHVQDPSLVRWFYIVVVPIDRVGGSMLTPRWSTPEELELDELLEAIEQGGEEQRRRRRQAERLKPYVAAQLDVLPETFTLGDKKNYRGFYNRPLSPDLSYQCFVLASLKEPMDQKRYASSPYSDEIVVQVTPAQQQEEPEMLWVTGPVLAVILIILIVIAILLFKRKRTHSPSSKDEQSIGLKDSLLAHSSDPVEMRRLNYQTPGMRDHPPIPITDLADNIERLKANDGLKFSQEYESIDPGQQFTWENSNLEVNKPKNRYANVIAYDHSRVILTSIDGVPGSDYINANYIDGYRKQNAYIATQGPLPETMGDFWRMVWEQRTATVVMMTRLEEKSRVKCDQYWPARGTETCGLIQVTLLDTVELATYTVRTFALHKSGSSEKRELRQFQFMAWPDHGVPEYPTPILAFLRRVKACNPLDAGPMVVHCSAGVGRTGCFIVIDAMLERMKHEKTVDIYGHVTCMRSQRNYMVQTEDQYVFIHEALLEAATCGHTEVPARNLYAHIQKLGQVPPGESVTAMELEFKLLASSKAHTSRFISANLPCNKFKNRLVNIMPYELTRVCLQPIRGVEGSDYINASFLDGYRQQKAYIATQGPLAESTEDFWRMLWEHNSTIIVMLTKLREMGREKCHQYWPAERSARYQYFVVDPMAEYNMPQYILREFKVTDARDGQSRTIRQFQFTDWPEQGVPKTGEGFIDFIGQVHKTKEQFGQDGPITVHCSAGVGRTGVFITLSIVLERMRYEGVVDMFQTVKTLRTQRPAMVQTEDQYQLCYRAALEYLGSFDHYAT
Sequence of Tyrosine-protein phosphatase non-receptor type 6 (P29350 whole entry): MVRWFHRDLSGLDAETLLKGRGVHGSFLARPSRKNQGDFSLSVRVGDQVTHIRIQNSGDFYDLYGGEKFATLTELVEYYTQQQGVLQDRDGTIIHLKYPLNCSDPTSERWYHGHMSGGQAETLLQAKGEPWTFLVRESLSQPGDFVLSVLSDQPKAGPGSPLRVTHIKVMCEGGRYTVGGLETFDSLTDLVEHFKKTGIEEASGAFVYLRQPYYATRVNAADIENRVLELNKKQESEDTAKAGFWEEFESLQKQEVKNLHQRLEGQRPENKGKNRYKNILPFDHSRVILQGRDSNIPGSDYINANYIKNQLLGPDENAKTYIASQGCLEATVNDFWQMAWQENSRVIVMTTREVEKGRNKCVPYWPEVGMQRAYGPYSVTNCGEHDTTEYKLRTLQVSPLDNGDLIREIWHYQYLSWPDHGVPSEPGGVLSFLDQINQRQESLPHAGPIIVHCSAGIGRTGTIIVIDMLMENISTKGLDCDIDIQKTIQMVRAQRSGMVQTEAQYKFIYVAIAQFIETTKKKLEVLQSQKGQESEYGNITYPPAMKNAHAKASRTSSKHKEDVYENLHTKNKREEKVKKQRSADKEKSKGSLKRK

`O=C(CCc1c[nH]c2ccccc12)N[C@@H](Cc1ccc(OCc2ccccc2)cc1)c1nc(C(=O)Nc2cc(F)ccc2C(=O)O)c(-c2ccccc2)s1` was tested, and the IC50 [1] was 9.89 µM, the Ratio IC50 (Homo sapiens) was 2.6 and the IC50 [2] was 0.54 µM. The IC50 [3] was greater than 20 µM, the inhibition [4] was “Dose-dependent effect” and the IC50 [5] was 12.6 µM. The inhibition [6] was “Dose-dependent effect”.
